According to ChEMBL document CHEMBL4425094, “Novel Benzo[a]quinolizidine Analogs Induce Cancer Cell Death through Paraptosis and Apoptosis” (J Med Chem, 2016):

Tests used:
MDA-MB-231 = assay: Cytotoxicity against human MDA-MB-231 cells assessed as cell growth inhibition after 24 hrs by MTT assay; format: functional, cell-based; conditions: MDA-MB-231, 24 h
Summary of the method: (§1)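 Cells seeded 24 h in RPMI 1640 + 10% FBS. RWPE-1 was kept in K-SFM with bovine pituitary extract and EGF. Cells then exposed to compounds for 24 h at 37 °C, 5% CO2, with DMSO vehicle and docetaxel as positive control. MTT added for 4 h, absorbance read at 570 nm. Triplicate runs, IC50 reported as mean of three experiments.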

DU-145 = assay: Cytotoxicity against human DU145 cells assessed as cell growth inhibition after 24 hrs by MTT assay; format: functional, cell-based; conditions: DU-145, 24 h; summary of the method: as §1
K562 = assay: Cytotoxicity against human K562 cells assessed as cell growth inhibition after 24 hrs by MTT assay; format: functional, cell-based; conditions: K562, 24 h; summary of the method: as §1
HeLa = assay: Cytotoxicity against human HeLa cells assessed as cell growth inhibition after 24 hrs by MTT assay; format: functional, cell-based; summary of the method: as §1
PC-3 = assay: Cytotoxicity against human PC3 cells assessed as cell growth inhibition after 24 hrs by MTT assay; format: functional, cell-based; conditions: PC-3, 24 h; summary of the method: as §1
RWPE-1 = assay: Cytotoxicity against human RWPE1 cells assessed as cell growth inhibition after 24 hrs by MTT assay; format: cell-based; conditions: RWPE-1, 24 h; summary of the method: as §1
MCF7 = assay: Cytotoxicity against human MCF7 cells assessed as cell growth inhibition after 24 hrs by MTT assay; format: functional, cell-based; conditions: MCF7, 24 h; summary of the method: as §1

Row | SMILES | IC50 (MDA-MB-231) [µM] | IC50 (DU-145) [µM] | IC50 (K562) [µM] | IC50 (HeLa) [µM] | IC50 (PC-3) [µM] | IC50 (RWPE-1) [µM] | IC50 (MCF7) [µM]
1 | COc1ccc([C@@H]2C[C@H](O)C[C@H]3c4cc(OCc5cc(F)cc(F)c5)c(OCc5cc(F)cc(F)c5)cc4CCN23)cc1OC | > 20 | > 20 | > 20 | > 20 | > 20 | > 20 | > 20
2 | Cc1cc(C)cc(COc2cc3c(cc2OCc2cc(C)cc(C)c2)CN(C(=O)OC(C)(C)C)CC3)c1 | > 20 | > 20 | > 20 | > 20 | > 20 | > 20 | > 20
3 | CCCCCCOc1cc2c(cc1OCCCCCC)[C@@H]1C[C@H](O)C[C@@H](C)N1CC2 | > 20 | > 20 | > 20 | > 20 | > 20 | > 20 | > 20
4 | O[C@H]1C[C@@H](c2ccccc2)N2CCc3ccccc3[C@@H]2C1 | > 20 | > 20 | > 20 | > 20 | > 20 | > 20 | > 20
5 | CCCCCCOc1cc2c(cc1OCCCCCC)[C@@H]1C[C@@H](O)C[C@@H](C)N1CC2 | > 20 | > 20 | > 20 | > 20 | > 20 | > 20 | > 20
6 | O[C@H]1C[C@@H](c2ccccc2)N2CCc3cc(OCc4ccccc4)ccc3[C@@H]2C1 | > 20 | > 20 | > 20 | > 20 | > 20 | > 20 | > 20
7 | COc1ccc([C@@H]2C[C@@H](O)C[C@H]3c4cc(OCc5ccccc5)c(OCc5ccccc5)cc4CCN23)cc1OC | 1.15 | 1.59 | 5.42 | 3.46 | 1.51 | 2.08 | 2
8 | CCCCCCOc1cc2c(cc1OCCCCCC)[C@@H]1CC(=O)C[C@@H](C)N1CC2 (relative stereo) | > 20 | > 20 | > 20 | > 20 | > 20 | > 20 | > 20
9 | COc1ccc([C@@H]2CC(=O)C[C@H]3c4cc(OCc5ccccc5)c(OCc5ccccc5)cc4CCN23)cc1OC (relative stereo) | > 20 | > 20 | > 20 | > 20 | > 20 | > 20 | > 20
10 | O[C@H]1C[C@@H](c2ccccc2)N2CCc3ccc(OCc4ccccc4)cc3[C@@H]2C1 | > 20 | > 20 | > 20 | > 20 | > 20 | > 20 | > 20
11 | COc1cc2c(cc1OC)[C@@H]1CC(=O)C[C@@H](c3ccccc3)N1CC2 (relative stereo) | > 20 | > 20 | > 20 | > 20 | > 20 | > 20 | > 20
12 | COc1cc([C@@H]2CC(=O)C[C@H]3c4cc(OCc5ccccc5)c(OCc5ccccc5)cc4CCN23)cc(OC)c1OC (relative stereo) | > 20 | > 20 | > 20 | > 20 | > 20 | > 20 | > 20
13 | C[C@@H]1C[C@@](C)(O)C[C@H]2c3cc(OCc4ccc(C(C)(C)C)cc4)c(OCc4ccc(C(C)(C)C)cc4)cc3CCN12 | 0.98 | 1.46 | 1.35 | 0.91 | 1.11 | 4.03 | 2.61
14 | COc1ccc([C@@H]2CC(=O)C[C@H]3c4cc(OCc5ccccc5)c(OCc5ccccc5)cc4CCN23)cc1 (relative stereo) | > 20 | > 20 | > 20 | > 20 | > 20 | > 20 | > 20
15 | O[C@@H]1C[C@@H](c2ccccc2)N2CCc3cc4c(cc3[C@@H]2C1)OCO4 | > 20 | > 20 | > 20 | > 20 | > 20 | > 20 | > 20
16 | CC[C@@H]1C[C@@H](O)C[C@H]2c3cc(OCc4ccccc4)c(OCc4ccccc4)cc3CCN12 | 2.88 | 1.68 | 1.41 | 2.43 | 2.15 | 2.2 | 2.79
17 | C[C@@H]1C[C@@H](O)C[C@H]2c3cc4c(cc3CCN12)OCO4 | > 20 | > 20 | > 20 | > 20 | > 20 | > 20 | > 20

Row | SMILES | IC50 (MDA-MB-231) [µM] | IC50 (DU-145) [µM] | IC50 (K562) [µM] | IC50 (HeLa) [µM] | IC50 (PC-3) [µM] | IC50 (RWPE-1) [µM] | IC50 (MCF7) [µM]
18 | O=C1C[C@@H](c2ccccc2)N2CCc3ccccc3[C@@H]2C1 (relative stereo) | > 20 | > 20 | > 20 | > 20 | > 20 | > 20 | > 20
19 | C[C@@H]1CC(=O)C[C@H]2c3cc(OCc4cccc(F)c4)c(OCc4cccc(F)c4)cc3CCN12 | 1.3 | > 20 | > 20 | > 20 | > 20 | > 20 | > 20
20 | C[C@@H]1C[C@H](O)C[C@H]2c3cc4c(cc3CCN12)OCO4 | > 20 | > 20 | > 20 | > 20 | > 20 | > 20 | > 20
21 | CCCCCC[C@@H]1C[C@@H](O)C[C@H]2c3cc(OCc4ccccc4)c(OCc4ccccc4)cc3CCN12 | > 20 | > 20 | > 20 | > 20 | > 20 | > 20 | > 20
22 | O=C1C[C@@H](c2ccccc2)N2CCc3cc(OCc4ccccc4)ccc3[C@@H]2C1 (relative stereo) | > 20 | > 20 | > 20 | > 20 | > 20 | > 20 | > 20
23 | O[C@@H]1CCN2CCc3cc(OCc4ccccc4)c(OCc4ccccc4)cc3[C@@H]2C1 (relative stereo) | > 20 | > 20 | > 20 | > 20 | > 20 | > 20 | > 20
24 | COc1ccc([C@@H]2C[C@H](O)C[C@H]3c4cc(OCc5ccccc5)c(OCc5ccccc5)cc4CCN23)cc1 | > 20 | > 20 | > 20 | > 20 | > 20 | > 20 | > 20
25 | Oc1cc2c(cc1O)[C@@H]1C[C@H](O)C[C@@H](c3ccccc3)N1CC2 | > 20 | > 20 | > 20 | > 20 | > 20 | > 20 | > 20
26 | COc1ccc([C@@H]2C[C@H](O)C[C@H]3c4cc(OCc5ccccc5)c(OCc5ccccc5)cc4CCN23)cc1OC | > 20 | > 20 | > 20 | > 20 | > 20 | > 20 | > 20
27 | O=C1C[C@@H](c2ccc(-c3ccccc3)cc2)N2CCc3cc(OCc4ccccc4)c(OCc4ccccc4)cc3[C@@H]2C1 (relative stereo) | > 20 | > 20 | > 20 | > 20 | > 20 | > 20 | > 20
28 | CC1(C)CC(=O)C[C@H]2c3cc(OCc4ccccc4)c(OCc4ccccc4)cc3CCN21 | > 20 | > 20 | > 20 | > 20 | > 20 | > 20 | > 20
29 | C[C@@H]1CC(=O)C[C@H]2c3cc4c(cc3CCN12)OCO4 (relative stereo) | > 20 | > 20 | > 20 | > 20 | > 20 | > 20 | > 20
30 | COc1ccc([C@@H]2C[C@@H](O)C[C@H]3c4cc(OCc5cc(F)cc(F)c5)c(OCc5cc(F)cc(F)c5)cc4CCN23)cc1OC | 1.3 | 3.96 | 3.92 | 4.67 | 1.71 | 2.24 | 3.52
31 | CCCCCCCCCCCCCCCCOc1cc2c(cc1OCCCCCCCCCCCCCCCC)[C@@H]1CC(=O)C[C@@H](C)N1CC2 | > 20 | > 20 | > 20 | > 20 | > 20 | > 20 | > 20
32 | c1ccc(COc2cc3c(cc2OCc2ccccc2)[C@@H]2CCC[C@@H](c4ccccc4)N2CC3)cc1 | > 20 | > 20 | > 20 | > 20 | > 20 | > 20 | > 20
33 | O[C@@H]1C[C@@H](c2ccccc2)N2CCc3ccc(OCc4ccccc4)cc3[C@@H]2C1 | > 20 | > 20 | > 20 | > 20 | > 20 | > 20 | > 20
